Data: ChEMBL document CHEMBL1137361, “WB4101-related compounds: new, subtype-selective alpha1-adrenoreceptor antagonists (or inverse agonists?)” (J Med Chem, 2006)
Values belong to the molecule of their own block, whether it stands above or below them.

Key:
[1] = molecular target: T1, Alpha-1A adrenergic receptor (Rattus norvegicus, UniProt P43140); test: Activity at adrenergic alpha 1A receptor assessed as antagonsim of noradrenaline-induced contraction of […]; format: functional, tissue-based, Sprague-Dawley; details: read-out: pA2 (converted)
T1 sequence (P43140 whole entry): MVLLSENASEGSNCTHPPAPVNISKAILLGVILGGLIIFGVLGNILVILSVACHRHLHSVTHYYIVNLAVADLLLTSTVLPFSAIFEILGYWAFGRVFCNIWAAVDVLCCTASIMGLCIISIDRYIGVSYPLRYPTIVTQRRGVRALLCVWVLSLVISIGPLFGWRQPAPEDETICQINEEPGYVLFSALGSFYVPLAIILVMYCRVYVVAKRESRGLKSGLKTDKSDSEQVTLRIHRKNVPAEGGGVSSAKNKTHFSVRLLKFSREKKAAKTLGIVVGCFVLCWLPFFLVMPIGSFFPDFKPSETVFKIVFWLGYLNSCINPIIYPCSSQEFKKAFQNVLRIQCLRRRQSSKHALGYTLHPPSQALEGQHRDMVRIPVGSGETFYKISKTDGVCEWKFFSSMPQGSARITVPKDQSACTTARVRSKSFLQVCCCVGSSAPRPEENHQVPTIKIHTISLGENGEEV
Method in brief: (§1)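 Rat vas deferens, prostatic portion. Contraction was induced with (-)-noradrenaline, and blocking activity was measured as antagonism of that contraction.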

Cavia porcellus [2] = species on record: Cavia porcellus; test: Inverse agonist effect on calcium-induced increase in resting tension of calcium-depleted guinea pig thoracic aorta at 10 nM; format: functional
Method in brief: (§2)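 Guinea pig thoracic aorta was calcium-depleted and preincubated with antagonist, then challenged with Ca2+. The Ca2+-induced increase in resting tone was compared with the increase after the same Ca2+ challenge in the absence of antagonist.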

[3] = molecular target: T2, Alpha-2A adrenergic receptor (Rattus norvegicus, UniProt P22909); test: Activity at adrenergic alpha 2A receptor assessed as antagonism on clonidine-inhibited twitch responses of field-stimulated Sprague-Dawley rat vas deferens; details: read-out: pA2 (converted)
T2 sequence (P22909 whole entry): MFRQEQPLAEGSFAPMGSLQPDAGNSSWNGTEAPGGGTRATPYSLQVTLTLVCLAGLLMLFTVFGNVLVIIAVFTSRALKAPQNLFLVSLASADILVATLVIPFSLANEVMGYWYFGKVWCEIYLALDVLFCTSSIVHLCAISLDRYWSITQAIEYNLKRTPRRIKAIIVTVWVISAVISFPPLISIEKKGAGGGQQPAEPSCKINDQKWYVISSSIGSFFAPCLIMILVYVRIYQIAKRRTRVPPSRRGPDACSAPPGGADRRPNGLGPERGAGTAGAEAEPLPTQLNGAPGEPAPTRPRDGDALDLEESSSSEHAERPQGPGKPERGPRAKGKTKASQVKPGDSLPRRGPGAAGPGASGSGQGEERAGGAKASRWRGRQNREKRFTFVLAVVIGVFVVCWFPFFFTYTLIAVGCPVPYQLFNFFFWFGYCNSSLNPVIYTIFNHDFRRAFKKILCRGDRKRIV

[4] = molecular target: T3, Alpha-1A adrenergic receptor (Homo sapiens, UniProt P35348); test: Displacement of [3H]prazosin from cloned human adrenergic alpha 1A receptor expressed in CHO cells; format: cell-based
T3 sequence (P35348 whole entry): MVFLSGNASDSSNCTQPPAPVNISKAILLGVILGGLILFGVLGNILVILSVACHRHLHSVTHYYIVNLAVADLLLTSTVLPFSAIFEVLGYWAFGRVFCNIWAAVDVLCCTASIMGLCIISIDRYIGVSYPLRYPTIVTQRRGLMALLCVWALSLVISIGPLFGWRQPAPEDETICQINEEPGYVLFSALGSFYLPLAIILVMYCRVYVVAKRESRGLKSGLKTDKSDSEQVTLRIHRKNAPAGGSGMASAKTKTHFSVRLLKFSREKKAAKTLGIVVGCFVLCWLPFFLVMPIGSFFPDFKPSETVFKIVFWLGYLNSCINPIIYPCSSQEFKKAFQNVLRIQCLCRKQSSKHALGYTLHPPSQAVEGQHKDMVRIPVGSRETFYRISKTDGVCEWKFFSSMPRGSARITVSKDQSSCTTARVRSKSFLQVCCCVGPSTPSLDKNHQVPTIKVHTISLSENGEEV
Method in brief: (§3)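 Radioligand binding with [3H]prazosin as the label. Membranes came from CHO cells expressing the cloned human receptor. Affinity is expressed as pKi.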

[5] = molecular target: T4, Alpha-1D adrenergic receptor (Rattus norvegicus, UniProt P23944); test: Activity at adrenergic alpha 1D receptor assessed as antagonism on noradrenaline-induced contraction of Sprague-Dawley rat thoracic aorta; format: functional, tissue-based; details: read-out: pA2 (converted)
T4 sequence (P23944 whole entry): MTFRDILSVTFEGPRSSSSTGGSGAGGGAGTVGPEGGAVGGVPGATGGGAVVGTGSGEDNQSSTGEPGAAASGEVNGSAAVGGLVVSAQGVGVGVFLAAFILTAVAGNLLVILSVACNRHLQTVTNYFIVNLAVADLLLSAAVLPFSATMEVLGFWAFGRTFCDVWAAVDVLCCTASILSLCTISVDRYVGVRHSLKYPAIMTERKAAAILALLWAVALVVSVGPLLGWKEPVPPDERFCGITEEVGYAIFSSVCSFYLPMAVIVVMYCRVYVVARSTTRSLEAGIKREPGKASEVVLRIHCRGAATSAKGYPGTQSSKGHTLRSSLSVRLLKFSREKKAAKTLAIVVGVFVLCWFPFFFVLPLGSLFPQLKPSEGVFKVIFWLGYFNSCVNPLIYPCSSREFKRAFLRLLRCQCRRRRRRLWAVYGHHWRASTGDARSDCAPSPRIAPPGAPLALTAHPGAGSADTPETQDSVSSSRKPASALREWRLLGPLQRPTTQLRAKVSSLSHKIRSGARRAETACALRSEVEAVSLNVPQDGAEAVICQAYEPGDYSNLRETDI
Method in brief: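 Rat thoracic aorta contracted with (-)-noradrenaline. Blocking activity was measured as antagonism of the contraction.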

[6] = molecular target: T1, Alpha-1A adrenergic receptor; test: Activity at adrenergic alpha 1A receptor assessed as antagonism of noradrenaline-induced contraction of Sprague-Dawley rat vas deferens; format: functional, tissue-based; details: read-out: pA2 (converted); method in brief: as §1
[7] = molecular target: T5, 5-hydroxytryptamine receptor 1A (Rattus norvegicus, UniProt P19327); test: Displacement of [3H]8-OH-DPAT from 5-HT1A receptor in rat hippocampus; format: tissue-based
T5 sequence (P19327 whole entry): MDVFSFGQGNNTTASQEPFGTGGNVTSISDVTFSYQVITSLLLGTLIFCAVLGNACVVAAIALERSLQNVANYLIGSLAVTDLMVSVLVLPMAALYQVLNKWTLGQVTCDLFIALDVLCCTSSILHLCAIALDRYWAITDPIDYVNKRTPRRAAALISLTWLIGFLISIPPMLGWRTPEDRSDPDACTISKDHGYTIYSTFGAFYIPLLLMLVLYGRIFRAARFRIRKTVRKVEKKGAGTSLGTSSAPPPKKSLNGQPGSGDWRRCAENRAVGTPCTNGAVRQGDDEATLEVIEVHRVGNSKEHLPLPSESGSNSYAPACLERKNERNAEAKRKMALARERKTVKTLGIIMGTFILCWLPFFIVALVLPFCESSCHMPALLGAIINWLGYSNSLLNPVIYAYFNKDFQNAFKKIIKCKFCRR
Method in brief: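 Radioligand binding with [3H]-8-OH-DPAT in membrane preparations from rat hippocampus. Affinity is expressed as pKi.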

[8] = molecular target: T6, Alpha-1B adrenergic receptor (Homo sapiens, UniProt P35368); test: Displacement of [3H]prazosin from cloned human adrenergic alpha 1B receptor expressed in CHO cells; format: cell-based; method in brief: as §3
T6 sequence (P35368 whole entry): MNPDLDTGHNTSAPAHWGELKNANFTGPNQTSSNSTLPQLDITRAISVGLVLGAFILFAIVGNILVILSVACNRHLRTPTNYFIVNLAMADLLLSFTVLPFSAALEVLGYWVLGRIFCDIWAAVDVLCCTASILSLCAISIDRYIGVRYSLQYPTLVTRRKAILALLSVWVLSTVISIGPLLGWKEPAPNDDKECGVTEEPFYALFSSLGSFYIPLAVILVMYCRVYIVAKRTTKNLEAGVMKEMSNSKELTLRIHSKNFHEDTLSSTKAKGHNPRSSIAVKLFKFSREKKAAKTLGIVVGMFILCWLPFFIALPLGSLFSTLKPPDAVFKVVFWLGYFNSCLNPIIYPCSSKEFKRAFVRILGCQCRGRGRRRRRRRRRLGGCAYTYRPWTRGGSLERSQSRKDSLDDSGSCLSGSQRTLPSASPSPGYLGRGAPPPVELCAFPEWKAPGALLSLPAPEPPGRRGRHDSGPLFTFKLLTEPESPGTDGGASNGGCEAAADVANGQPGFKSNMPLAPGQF

[9] = Selectivity for 5HT1A receptor in rat hippocampus over human adrenergic alpha 1A receptor; format: tissue-based
[10] = molecular target: Alpha adrenergic receptor (1a and 1d) (Homo sapiens) (UniProt P35348+P25100); test: Selectivity for human adrenergic alpha 1A receptor over human adrenergic alpha 1D receptor
[11] = molecular target: Adrenergic receptors; alpha-1 A & B (Homo sapiens) (UniProt P35348+P35368); test: Selectivity for human adrenergic alpha 1B receptor over human adrenergic alpha 1A receptor; format: protein assay
[12] = molecular target: T7, Alpha-1D adrenergic receptor (Homo sapiens, UniProt P25100); test: Displacement of [3H]prazosin from cloned human adrenergic alpha 1D receptor expressed in CHO cells; format: cell-based; method in brief: as §3
T7 sequence (P25100 whole entry): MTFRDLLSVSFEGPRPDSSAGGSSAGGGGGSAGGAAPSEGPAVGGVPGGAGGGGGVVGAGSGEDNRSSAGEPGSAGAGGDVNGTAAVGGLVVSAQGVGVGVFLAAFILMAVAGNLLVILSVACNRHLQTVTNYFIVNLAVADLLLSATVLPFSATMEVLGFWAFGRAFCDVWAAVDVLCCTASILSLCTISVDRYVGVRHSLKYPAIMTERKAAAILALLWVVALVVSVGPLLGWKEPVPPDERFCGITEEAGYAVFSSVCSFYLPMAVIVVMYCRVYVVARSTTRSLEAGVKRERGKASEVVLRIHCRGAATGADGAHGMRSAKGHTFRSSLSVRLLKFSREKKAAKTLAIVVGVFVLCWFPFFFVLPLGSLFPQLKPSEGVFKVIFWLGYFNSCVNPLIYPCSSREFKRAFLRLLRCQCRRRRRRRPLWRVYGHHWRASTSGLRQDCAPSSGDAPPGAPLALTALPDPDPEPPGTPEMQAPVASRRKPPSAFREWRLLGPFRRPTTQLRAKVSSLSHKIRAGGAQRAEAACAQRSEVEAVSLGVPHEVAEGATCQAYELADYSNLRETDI

Cavia porcellus [13] = species on record: Cavia porcellus; test: Inverse agonist effect on calcium-induced increase in resting tension of calcium-depleted guinea pig thoracic aorta at 100 nM; format: functional; method in brief: as §2

Compound: COc1cccc(OC)c1OCCNC[C@@H]1COc2ccccc2O1
Kb [1]: 20 nM | Ki [4]: 11.2 nM | Kb [5]: 22.4 nM | Kb [3]: 457 nM | Kb [6]: 16.2 nM | Ki [7]: 40.7 nM

Compound: COc1cccc(-c2ccccc2)c1OCCNC[C@@H]1COc2ccccc2O1
Ki [8]: 151 nM | Ki [4]: 9.33 nM | Selectivity ratio [9]: 8.3 | Selectivity ratio [10]: 3.1 | Selectivity ratio [11]: 16.2 | Ki [12]: 28.8 nM | Ki [7]: 77.6 nM

Compound: COc1ccc2ccccc2c1OCCNC[C@@H]1COc2cc3c(cc2O1)CCCC3
Ki [8]: 550 nM | Ki [4]: 324 nM | Selectivity ratio [9]: 11.2 | Selectivity ratio [10]: 3 | Selectivity ratio [11]: 1.7 | Ki [12]: 955 nM | Ki [7]: 3630 nM

Compound: COc1cccc(OC)c1OCCNC[C@@H]1COc2cc3c(cc2O1)CCCC3
Ki [8]: 398 nM | Ki [4]: 100 nM | Selectivity ratio [9]: 5 | Selectivity ratio [10]: 2 | Selectivity ratio [11]: 4 | Ki [12]: 204 nM | Ki [7]: 501 nM

Compound: COc1cccc(OC)c1OCCNC[C@H]1COc2ccccc2O1.Cl
Kb [1]: 0.324 nM | Activity (Cavia porcellus [13]): 27% | Activity (Cavia porcellus [2]): 10% | Ki [4]: 0.407 nM | Kb [5]: 0.631 nM | Kb [3]: 120 nM | Ki [7]: 2.45 nM

Further lines, with some results ahead:

Kb [1]: 0.661 nM | Kb [3]: 257 nM
Compound: COc1cccc(OC)c1OCCNCC1COc2ccccc2O1 (stereo not given)
Activity (Cavia porcellus [2]): 25%

Ki [8]: 61.7 nM | Ki [4]: 16.2 nM | Selectivity ratio [9]: 22.4 | Selectivity ratio [10]: 3.3 | Selectivity ratio [11]: 3.8 | Ki [12]: 53.7 nM | Ki [7]: 363 nM
Compound: COc1ccc(-c2ccccc2)cc1OCCNC[C@@H]1COc2ccccc2O1

Ki [8]: 49 nM | Ki [4]: 11.5 nM | Selectivity ratio [9]: 11.5 | Selectivity ratio [10]: 1.3 | Selectivity ratio [11]: 4.3 | Ki [12]: 15.8 nM | Ki [7]: 132 nM
Compound: COc1ccc2c(c1OCCNC[C@@H]1COc3ccccc3O1)CCCC2

Ki [8]: 427 nM | Ki [4]: 102 nM | Selectivity ratio [9]: 9.8 | Selectivity ratio [10]: 2.9 | Selectivity ratio [11]: 4.2 | Ki [12]: 295 nM | Ki [7]: 1000 nM
Compound: COc1cccc(OC)c1OCCNC[C@@H]1COc2cc3ccccc3cc2O1

Ki [8]: 550 nM | Ki [4]: 234 nM | Selectivity ratio [9]: 3.7 | Selectivity ratio [10]: 1.5 | Selectivity ratio [11]: 2.3 | Ki [12]: 363 nM | Ki [7]: 871 nM
Compound: COc1cc(-c2ccccc2)ccc1OCCNC[C@@H]1COc2ccccc2O1
